Compound activity as filed in PubChem.
In the library only some 2.4% were active in any assay of this set; here they are far more common.
NPY2 pot ag: NPY-Y2 potentiators or agonists, primary screen, cell-based; Neuropeptide Y receptor type 2 (Homo sapiens), P49146; cells expressing NPY-Y2, potentiator/agonist read-out; activation, % at 3.6 µM; 220,000 tested, 0.45% active; in the data active = activation above about 27%;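 note: cells stimulated with NPY near EC25 plus isoproterenol at EC100; 0% = vehicle plus submaximal agonist and 100% = vehicle plus saturating agonist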
Target sequence (P49146 whole entry, looked up): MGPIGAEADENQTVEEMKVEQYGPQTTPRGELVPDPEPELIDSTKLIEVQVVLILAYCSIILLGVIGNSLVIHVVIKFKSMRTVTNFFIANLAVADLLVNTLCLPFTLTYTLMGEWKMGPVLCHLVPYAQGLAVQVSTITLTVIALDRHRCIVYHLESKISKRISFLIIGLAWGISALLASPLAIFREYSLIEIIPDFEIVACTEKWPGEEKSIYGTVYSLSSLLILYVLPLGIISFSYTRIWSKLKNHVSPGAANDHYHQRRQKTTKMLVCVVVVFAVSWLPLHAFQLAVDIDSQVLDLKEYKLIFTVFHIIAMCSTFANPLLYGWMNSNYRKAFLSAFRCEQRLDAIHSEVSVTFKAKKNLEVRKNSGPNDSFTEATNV
S1P4 ag: S1P4 receptor agonists, primary screen, cell-based; Sphingosine 1-phosphate receptor 4 (Homo sapiens), O95977; S1P4-expressing cell line, agonist reporter assay; activation, % at 4.98 µM; 220,000 tested, 0.35% active; AID 1509, 2009; in the data active = activation above about 11%;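 note: 0% = DMSO vehicle and 100% = reference agonist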
S1P4 antag: S1P4 receptor antagonists, primary screen, cell-based; Sphingosine 1-phosphate receptor 4 (Homo sapiens), O95977; S1P4-expressing cells, antagonist mode, reporter read-out; inhibition, % at 4.98 µM; 220,000 tested, 0.26% active; in the data active = inhibition above about 29%;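 note: 0% = wells stimulated with agonist and 100% = vehicle wells without agonist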
NPY-Y1 antag: NPY-Y1 receptor antagonists, primary screen, cell-based. AID 1040, 2008. inhibition, % at 3.6 µM. 200,000 tested, 1% active. HEK293-CNG Y1 cells, membrane potential fluorescence; NPY at EC95, then isoproterenol;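 active = inhibition above the campaign mean inhibition of all tested compounds plus 3 SD, cut at about 20% in these data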;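 note: 0% = DMSO wells given NPY plus isoproterenol and 100% = isoproterenol alone without NPY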
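Material: HEK293 cells co-expressing NPY Y1 receptor and cyclic-nucleotide gated channel. Timing: compound incubation 1 h at room temperature, readout 45 min post-stimulation. Signal: fluorescence, membrane potential probe.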
NPY-Y2 antag: NPY-Y2 receptor antagonists, primary screen, cell-based; inhibition, % at 2.7 µM; AID 793, 2007; 140,000 tested, 0.99% active; Neuropeptide Y receptor type 2 (Homo sapiens), P49146; NPY-Y2 expressing cells, antagonist mode; in the data active = inhibition above about 17%;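 note: 0% = vehicle with agonist challenge and 100% = reference antagonist with challenge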
NPY-Y1 PAM-ag: NPY-Y1 receptor potentiators or agonists, primary screen, cell-based; Neuropeptide Y receptor type 1 (Homo sapiens), P25929; NPY-Y1 expressing cells, potentiator/agonist activation; activation, % at 3.6 µM; 220,000 tested, 0.37% active; in the data active = activation above about 33%, passing the limit was not always enough;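 note: cells stimulated with NPY at EC10 then isoproterenol at EC100; 0% = low agonist plus stimulus and 100% = saturating agonist plus stimulus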
S1P4 antag conf: S1P4 receptor antagonists, human, confirmation, cell-based. shares compounds with S1P4 antag. 520 tested, 71% active. S1P4-expressing cell line, antagonist mode, reporter read-out. inhibition, % at 4.98 µM; in the data active = inhibition above about 30%
S1P1 antag: S1P1 receptor antagonists, human, counter-screen for S1P4 antagonist project, cell-based | shares compounds with S1P4 antag | cell-based S1P1 antagonist counterscreen, inhibition | inhibition, % at 4.98 µM | 520 tested, 37% active; in the data active = inhibition above about 40%;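 note: receptor stimulated with S1P near its EC80; 0% = agonist stimulated wells and 100% = vehicle only wells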
An asterisk follows results filed as active; / = no result given.

SMILES	NPY2 pot ag	S1P4 ag	S1P4 antag	NPY-Y1 antag	NPY-Y2 antag	NPY-Y1 PAM-ag	S1P4 antag conf	S1P1 antag
NC(=O)c1cn(C2OC(CO)C(O)C2O)c2ncnc(N)c12 (stereo not drawn)	-12	-6	72*	-6	2	-38	79*	42*
C[C@H]1CCC/C=C/C2C[C@H](O)CC2[C@H](O)/C=C/C(=O)O1 (stereo partly drawn)	8	-1	51*	-2	0	19	97*	28
c1ccc(C2CC3CC(c4ccco4)N2O3)cc1 (stereo not drawn)	9	-1	-2	10	1	-3	/	/
O=C1C(=O)c2ccccc2-c2ccccc21	-65	-3	99*	39*	40*	-96	116*	143*
Cc1nc2ccccc2c(=O)n1-c1ccccc1[N+](=O)[O-]	3	-1	-13	1	/	8	/	/
Cc1cccc(C(=O)NC(Oc2ccccc2)C(Cl)(Cl)Cl)c1 (stereo not drawn)	2	1	-2	0	6	-5	/	/
CN1C(=O)C(=Cc2sc(=O)n(-c3ccccc3)c2N(C)C)C(=O)N(C)C1=O	30	1	-1	/	/	21	/	/
COc1ccccc1OCC(=O)Nc1ccc(Cl)cc1C(=O)c1ccccc1	8	-3	0	2	8	-7	/	/
CC1(C)C[C@H]2C=C(C=O)[C@]3(C=O)C[C@]3(C)[C@H]2C1	8	-6	70*	3	3	17	115*	118*
Cc1cc([N+](=O)[O-])c2ccccc2[n+]1[O-]	2	-2	79*	/	/	-5	114*	112*
